Values belong to the compound of their own block, whether it stands above or below them. Calls of active or inactive are those of the source. The rule behind the calls is not given here.
Legend:
HEK293 = assay: (§1) Displacement of [125I]-Tyr6, His5 from human LHRH1 receptor expressed in HEK 293 cells after 16 to 19 hrs by gamma counter; type: cell-based
In short: (§2)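 Competition binding on membranes from HEK 293 cells stably expressing human LHRH-I receptor, in HEPES buffer with CaCl2, MgCl2 and 0.5% BSA, pH 7.4. Radioligand was 120,000–240,000 cpm [125I-Tyr6,His5]LHRH with rising peptide concentrations, 16–19 h at 4 °C. Samples were filtered on PEI-soaked GF/C and gamma counted. Data were fitted to a one-site model by nonlinear regression; 3–4 experiments.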

[1] = as §1; type: cell-based; conditions: hek293; in short: as §2
[2] = Metabolic stability in mouse renal epithelial cell membranes assessed as compound remaining at 10 nM measured at 30 mins; type: ADME, cell-based; conditions: for remaining at 0.5 h, 0.01 µM: renal epithelial cell membranes, read-out: Stability
In short: (§3)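 Mouse kidney membranes (100,000 × g pellet) in 20 mM phosphate/100 mM NaCl, pH 7.4, at 4 mg/ml protein, incubated with 10 nM peptide at 37 °C with shaking. Sampling at 0, 30, 60 and 120 min was stopped with acetonitrile. LC-MS/MS (MRM) peak areas are expressed relative to t = 0 (100%).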

[3] = Cmax in overnight fasted C57BL/6N mouse at 1 mg/kg, ip; type: ADME, organism-based; set-up: dose 1 mg/kg, route intraperitoneal; conditions: in vivo
In short: (§4)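 Male C57BL/6 mice, fasted 12 h overnight, given 1 mg kg-1 i.p. in saline. Blood was taken by cardiac puncture under isoflurane at 1, 2, 4 and 6 h post-dose (n = 5). Plasma was deproteinized and peptide was quantified by LC-MS/MS (MRM) against an internal standard using nine-point calibration curves. Parameters were derived from the plasma concentration–time data.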

Mus musculus [4] = assay: Agonist activity at LHRH1 receptor in C57BL/6N mouse assessed as release of testosterone in plasma at 1 ug/kg, ip; type: functional, organism-based
In short: (§5)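 Male C57BL/6N mice were pretreated i.p. with saline. After 15 min, peptide was given i.p. at 1 or 100 µg kg-1 (n = 5). Plasma testosterone was measured by LC-MS/MS with a dexamethasone internal standard.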

[5] = Analytical recovery in overnight fasted C57BL/6N mouse plasma assessed as compound recovered at 5 ng/mL, ip
[6] = Drug excretion in overnight fasted C57BL/6N mouse assessed as elimination rate constant at 1 mg/kg, ip; type: ADME, organism-based; set-up: dose 1 mg/kg, route intraperitoneal; conditions: in vivo, read-out: Drug excretion (converted); in short: as §4
[7] = Half life in overnight fasted C57BL/6N mouse at 1 mg/kg, ip; type: ADME, organism-based; set-up: dose 1 mg/kg, route intraperitoneal; conditions: in vivo; in short: as §4
Plasma = assay: Metabolic stability in overnight fasted C57BL/6N mouse plasma at 1 mg/kg, ip; type: ADME, organism-based; set-up: dose 1 mg/kg, route intraperitoneal; conditions: in vivo
In short: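 Plasma peptide stability in vivo: fasted male C57BL/6 mice received 1 mg kg-1 i.p. in saline. Cardiac-puncture plasma was collected at 1, 2, 4 and 6 h (n = 5). Peptide was measured by LC-MS/MS after protein precipitation.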

Mus musculus [8] = assay: Agonist activity at LHRH1 receptor in C57BL/6N mouse assessed as release of testosterone in plasma at 1 ug/kg, ip in presence of cetrorelix; type: functional, organism-based
In short: (§6)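 Male C57BL/6N mice first received cetrorelix 1 mg kg-1 i.p. After 15 min, peptide was given i.p. at 1 or 100 µg kg-1 (n = 5). Plasma testosterone was quantified by LC-MS/MS with a dexamethasone internal standard.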

[9] = Metabolic stability in overnight fasted C57BL/6N mouse plasma assessed as compound remaining at 50 ng/mL, ip; type: ADME, cell-free; conditions: read-out: Stability
In short: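 Recovery of spiked peptide from mouse plasma at 5 and 50 ng/mL. Plasma was extracted by protein precipitation and analysed by LC-MS/MS with an internal standard.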

[10] = AUC in overnight fasted C57BL/6N mouse at 1 mg/kg, ip; type: ADME, organism-based; set-up: dose 1 mg/kg, route intraperitoneal; conditions: plasma; in short: as §4
Mus musculus [11] = assay: Agonist activity at LHRH1 receptor in C57BL/6N mouse assessed as testosterone AUC (1 to 6 hrs) at 1 mg/kg, ip; type: functional; conditions: route intraperitoneal
In short: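 Male C57BL/6N mice were dosed 1 mg kg-1 i.p. with saline vehicle controls (n = 5). Cardiac-puncture plasma was taken at 1, 2, 4 and 6 h. Testosterone was quantified by LC-MS/MS with a dexamethasone internal standard, calibrated 0.05–100 ng mL-1. AUC was computed over 1–6 h; mean ± SD.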

[12] = Metabolic stability in mouse renal epithelial cell membranes assessed as compound remaining at 10 nM measured at 120 mins; type: ADME, cell-based; conditions: read-out: Stability; in short: as §3
[13] = Tmax in overnight fasted C57BL/6N mouse at 1 mg/kg, ip; type: ADME, organism-based; set-up: dose 1 mg/kg, route intraperitoneal; conditions: in vivo; in short: as §4
Mus musculus [14] = assay: Agonist activity at LHRH1 receptor in C57BL/6N mouse assessed as release of testosterone in plasma at 100 ug/kg, ip; type: functional, organism-based; in short: as §5
Mus musculus [15] = assay: Agonist activity at LHRH1 receptor in C57BL/6N mouse assessed as release of testosterone in plasma at 100 ug/kg, ip in presence of cetrorelix; type: functional, organism-based; in short: as §6

SMILES: CC(C)C[C@@H]1NC(=O)[C@@H](CC(C)C)NC(=O)[C@H](Cc2ccc(O)cc2)NC(=O)[C@H](CO)NC(=O)[C@H](Cc2c[nH]c3ccccc23)NC(=O)[C@H](Cc2cnc[nH]2)NC(=O)[C@@H]2CCCN2C(=O)C[C@H](C)NC(=O)[C@@H]2CCCN2C(=O)[C@H](CCCNC(=N)N)NC1=O
- remaining at 2 h, 0.01 µM [12]: 100%
- Cmax [3]: 834 ng/mL
- recovered at 5 ng/mL [5]: > 90%
- k el [6]: 0.000278 s⁻¹
- half-life [7]: 30 min
- Tmax [13]: 1 h
- Activity (Mus musculus [14]): Active
- Stability (Plasma): Stable
- Activity (Mus musculus [15]): inactive
- remaining at 50 ng/mL [9]: > 90%
- inhibition (HEK293): Dose-dependent effect
- pIC50 [1]: 6.17
- AUC [10]: 808 ng·h/mL
- Activity (Mus musculus [11]): 61.1 ng·h/mL
- remaining at 0.5 h, 0.01 µM [2]: 100%

SMILES: COc1ccc(C[C@@H]2NC(=O)[C@H](CO)NC(=O)[C@H](Cc3c[nH]c4ccccc34)NC(=O)[C@H](Cc3cnc[nH]3)NC(=O)[C@@H]3CCCN3C(=O)CNC(=O)[C@@H]3CCN3C(=O)[C@H](CCCNC(=N)N)NC(=O)[C@H](CC(C)C)NC(=O)[C@@H](Cc3c[nH]c4ccccc34)NC2=O)cc1
- inhibition (HEK293): Dose-dependent effect
- pIC50 [1]: 5.58
- remaining at 0.5 h, 0.01 µM [2]: 68%

SMILES: COc1ccc(C[C@@H]2NC(=O)[C@H](CO)NC(=O)[C@H](Cc3c[nH]c4ccccc34)NC(=O)[C@H](Cc3cnc[nH]3)NC(=O)[C@@H]3CCCN3C(=O)CCCCCNC(=O)C[C@H](C)NC(=O)[C@@H]3CCCN3C(=O)[C@H](CCCNC(=N)N)NC(=O)[C@H](CC(C)C)NC(=O)[C@@H](CC(C)C)NC2=O)cc1
- inhibition (HEK293): Dose-dependent effect
- pIC50 [1]: 5.54
- remaining at 0.5 h, 0.01 µM [2]: 90%

More lines, main results first:

- remaining at 0.5 h, 0.01 µM [2]: 72%
SMILES: CC(C)C[C@@H]1NC(=O)[C@@H](CC(C)C)NC(=O)[C@H](Cc2ccc(O)cc2)NC(=O)[C@H](CO)NC(=O)[C@H](Cc2c[nH]c3ccccc23)NC(=O)[C@H](Cc2cnc[nH]2)NC(=O)[C@@H]2CCCN2C(=O)CCCCCNC(=O)C[C@H](C)NC(=O)[C@@H]2CCCN2C(=O)[C@H](CCCNC(=N)N)NC1=O
- inhibition (HEK293): Dose-dependent effect
- pIC50 [1]: 5.31

- Cmax [3]: 190 ng/mL
- Activity (Mus musculus [4]): Active
- recovered at 5 ng/mL [5]: > 90%
- k el [6]: 0.000278 s⁻¹
- half-life [7]: 42 min
- Stability (Plasma): Stable
- Activity (Mus musculus [8]): inactive
- remaining at 50 ng/mL [9]: > 90%
- AUC [10]: 138 ng·h/mL
- remaining at 0.5 h, 0.01 µM [2]: 3%
SMILES: CCNC(=O)[C@@H]1CCCN1C(=O)[C@H](CCCNC(=N)N)NC(=O)[C@H](CC(C)C)NC(=O)[C@@H](CC(C)C)NC(=O)[C@H](Cc1ccc(O)cc1)NC(=O)[C@H](CO)NC(=O)[C@H](Cc1c[nH]c2ccccc12)NC(=O)[C@H](Cc1c[nH]cn1)NC(=O)[C@@H]1CCC(=O)N1 [LEUPROLIDE]
- inhibition (HEK293): Dose-dependent effect
- pIC50 [1]: 9.12
- Activity (Mus musculus [11]): 244.1 ng·h/mL

- Stability ([2]; epithelial cell, 0.5 h, 0.01 µM): Unstable
SMILES: CC(C)C[C@H](NC(=O)CNC(=O)[C@H](Cc1ccc(O)cc1)NC(=O)[C@H](CO)NC(=O)[C@H](Cc1c[nH]c2ccccc12)NC(=O)[C@H](Cc1cnc[nH]1)NC(=O)[C@@H]1CCC(=O)N1)C(=O)N[C@@H](CCCNC(=N)N)C(=O)N1CCC[C@H]1C(=O)NCC(N)=O [GONADORELIN]
- inhibition (HEK293): Dose-dependent effect

- remaining at 0.5 h, 0.01 µM [2]: 90%
SMILES: COc1ccc(C[C@@H]2NC(=O)[C@H](CO)NC(=O)[C@H](Cc3c[nH]c4ccccc34)NC(=O)[C@H](Cc3cnc[nH]3)NC(=O)[C@@H]3CCCN3C(=O)CC(C)NC(=O)[C@@H]3CCN3C(=O)[C@H](CCCNC(=N)N)NC(=O)[C@H](CC(C)C)NC(=O)[C@@H](CC(C)C)NC2=O)cc1 (some centres not stated)
- inhibition (HEK293): Dose-dependent effect
- pIC50 [1]: 5.82

— ChEMBL document CHEMBL2150946, “Rationally designed cyclic analogues of luteinizing hormone-releasing hormone: enhanced enzymatic stability and biological properties” (Eur J Med Chem, 2012)
